Source: ChEMBL document CHEMBL2040760, “Synthesis and biological evaluation of novel (-)-Cercosporamide derivatives as potent selective PPARγ modulators” (Eur J Med Chem, 2012)
Values after ≈ are worked out from the molar mass of the structure shown. Active and inactive are the calls of the source. No cut-off for these calls is given here.

Assays:
[1] = molecular target: T1, Peroxisome proliferator-activated receptor gamma (Homo sapiens, UniProt P37231); test: Modulation of full-length human pSG5-fused PPARgamma expressed in MG-63 cells co-expressing pGV-P2-PPRE after 24 hrs by luciferase reporter gene based transactivation assay; type: cell-based
T1 sequence (P37231 whole entry): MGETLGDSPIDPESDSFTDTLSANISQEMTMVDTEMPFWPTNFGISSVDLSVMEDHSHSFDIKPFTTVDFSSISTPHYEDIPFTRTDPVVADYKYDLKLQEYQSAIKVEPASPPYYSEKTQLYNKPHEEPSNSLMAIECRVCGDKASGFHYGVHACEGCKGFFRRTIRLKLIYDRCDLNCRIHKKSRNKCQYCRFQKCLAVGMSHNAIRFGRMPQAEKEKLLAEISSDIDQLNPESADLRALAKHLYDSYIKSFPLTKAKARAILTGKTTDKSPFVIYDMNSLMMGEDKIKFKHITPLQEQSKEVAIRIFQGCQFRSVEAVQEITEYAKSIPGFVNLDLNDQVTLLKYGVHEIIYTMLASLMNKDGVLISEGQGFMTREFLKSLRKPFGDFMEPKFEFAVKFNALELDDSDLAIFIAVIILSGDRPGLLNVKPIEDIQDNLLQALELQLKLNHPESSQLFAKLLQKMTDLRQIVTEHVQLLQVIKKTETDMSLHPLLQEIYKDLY
Method in brief: (§1)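 MG-63 cells transiently co-transfected (Lipofectamine, 4 h, serum- and antibiotic-free) with pSG5-hPPARγ and pGV-P2-PPRE luciferase reporter, replated at 40,000 cells/well. After 24 h and medium change, exposed to graded compound concentrations for 20 h. Luciferase luminescence read as the output.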

[2] = molecular target: T2, Peroxisome proliferator-activated receptor gamma (Homo sapiens) (UniProt P37231); test: Modulation of full-length human pSG5-fused PPARgamma expressed in MG-63 cells co-expressing pGV-P2-PPRE after 24 hrs by luciferase reporter gene based transactivation assay relative to 5-(4-{[6-(4-hydroxy-3,5-dimethylphenoxy)-1-methyl-1H-benzimidazol- 2-yl]methoxy}benzyl)-1,3-thiazolidine-2,4-dione; type: cell-based; method in brief: as §1
T2 sequence (whole entry): T1 sequence (P37231 whole entry)

[3] = molecular target: T1, Peroxisome proliferator-activated receptor gamma; test: Modulation of human GAL4-fused PPARgamma LBD expressed in COS7 cells co-expressing pG5luc by luciferase reporter gene based transactivation assay; type: cell-based, COS-7
Method in brief: (§2)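 COS7 cells in DMEM with 10% FBS were transfected with pM-hPPARγ, pM-PPARα or pM-PPARδ (GAL4-LBD) plus pG5luc using Lipofectamine 2000, then reseeded and held about 24 h. Serial dilutions were added, with 0.1% DMSO as control, for about 24 h more. Read-out was luciferase luminescence. Mean ± S.E.M., n = 3.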

[4] = Solubility of the compound in JP2 at pH 6.8; type: physicochemical; details: JP2, pH 6.8
Method in brief: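 Solubility was measured in JP2 medium at pH 6.8.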

[5] = Oral bioavailability in Fischer rat at 10 mg/kg; type: ADME, organism-based; details: in vivo
Method in brief: (§3)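 Male Fischer rats, fasted overnight, received the potassium salt at 10 mg/kg (5 mg/mL, 2 mL/kg). Vehicle was 20% HCO-60 in saline orally or 5% HCO-60 intravenously. Jugular-vein blood was taken and plasma drug measured by LC-MS/MS. Non-compartmental PK analysis; oral n = 4.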

[6] = test system: Rattus norvegicus; test: Toxicity in Wistar-Imamichi rat assessed as increase heart weight at 100 mg/kg, po qd for 14 days; type: organism-based; parameters: dose 100 mg/kg, route oral; details: in vivo, 336 h
Method in brief: (§4)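 Female Wistar–Imamichi rats, 7 weeks old on arrival, randomised by BW. Once-daily oral gavage in 0.5% methylcellulose for 14 days, n = 5, BW recorded daily. On Day 14, 0.05% Evans blue was given i.v. (0.1 mL/100 g) and aortic blood drawn at 10 min. Heart weighed. Plasma TCA-deproteinised, sonicated, A620 read, and plasma volume computed from an EB calibration curve.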

[7] = test system: Rattus norvegicus; test: Toxicity in Wistar-Imamichi rat assessed as increase in body weight at 30 to 100 mg/kg, po qd for 14 days; type: organism-based; parameters: dose 30-100 mg/kg, route oral; details: in vivo, 336 h; method in brief: as §4
[8] = Total clearance in Fischer rat at 10 mg/kg, iv; type: ADME, organism-based; parameters: dose 10 mg/kg, route intravenous; details: in vivo; method in brief: as §3
[9] = test system: Rattus norvegicus; test: Antidiabetic activity in Zucker diabetic fatty rat assessed as reduction of non-fasting plasma glucose level at >1 mg/kg, po qd for 12 days; type: functional
Method in brief: (§5)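 Female ZDF rats, 5 weeks old on arrival, acclimatised over 1 week on MR-DBT chow with 10% lard. Randomised on Day -1 by BW, PG, insulin and blood indices. Once-daily oral gavage in 0.5% methylcellulose at 0.01–100 mg/kg for 12 days, n = 5. BW recorded daily. Tail-vein plasma taken Day 12 for glucose, TG, FFA and insulin kits. Dunnett vs vehicle.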

[10] = Terminal half life in Fischer rat at 10 mg/kg, iv; type: ADME, organism-based; parameters: dose 10 mg/kg, route intravenous; details: in vivo, read-out: beta t1/2 (converted); method in brief: as §3
[11] = test system: Rattus norvegicus; test: Toxicity in Wistar-Imamichi rat assessed as increase plasma volume at 100 mg/kg, po qd for 14 days; type: organism-based; parameters: dose 100 mg/kg, route oral; details: in vivo, 336 h; method in brief: as §4
[12] = test system: Rattus norvegicus; test: Toxicity in Zucker diabetic fatty rat assessed as increase in body weight at >1 mg/kg, po qd for 12 days; type: organism-based; details: in vivo, 288 h; method in brief: as §5
[13] = test system: Rattus norvegicus; test: Antidiabetic activity in po dosed Zucker diabetic fatty rat assessed as improvement in plasma lipids profiles administered qd for 12 days; type: functional, organism-based; method in brief: as §5
[14] = molecular target: T3, Peroxisome proliferator-activated receptor delta (Homo sapiens) (UniProt Q03181); test: Modulation of human GAL4-fused PPARdelta LBD expressed in COS7 cells co-expressing pG5luc at 10 uM by luciferase reporter gene based transactivation assay; type: cell-based; details: COS-7; method in brief: as §2
T3 sequence (whole entry): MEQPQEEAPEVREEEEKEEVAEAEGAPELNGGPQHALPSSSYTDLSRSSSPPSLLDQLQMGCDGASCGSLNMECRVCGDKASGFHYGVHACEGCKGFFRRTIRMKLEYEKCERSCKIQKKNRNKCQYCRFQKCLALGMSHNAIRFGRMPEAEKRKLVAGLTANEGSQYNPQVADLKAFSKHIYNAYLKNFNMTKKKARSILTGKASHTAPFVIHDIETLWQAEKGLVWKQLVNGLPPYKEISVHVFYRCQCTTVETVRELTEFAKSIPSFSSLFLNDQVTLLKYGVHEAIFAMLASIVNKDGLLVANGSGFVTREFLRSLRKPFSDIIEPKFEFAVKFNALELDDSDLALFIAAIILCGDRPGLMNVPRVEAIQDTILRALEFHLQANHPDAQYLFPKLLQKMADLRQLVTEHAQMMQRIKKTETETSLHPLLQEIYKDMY

[15] = test system: Rattus norvegicus; test: Antidiabetic activity in Zucker diabetic fatty rat assessed as reduction of free fatty acids level at >1 mg/kg, po qd for 12 days; type: functional, organism-based; method in brief: as §5
[16] = molecular target: T2, Peroxisome proliferator-activated receptor gamma (Homo sapiens); test: Modulation of human GAL4-fused PPARgamma LBD expressed in COS7 cells co-expressing pG5luc by luciferase reporter gene based transactivation assay relative to control; type: cell-based; details: COS-7; method in brief: as §2
[17] = test system: Rattus norvegicus; test: Antidiabetic activity in Zucker diabetic fatty rat assessed as reduction of triglyceride level at 100 mg/kg, po qd for 12 days; type: functional, organism-based; parameters: dose 100 mg/kg; method in brief: as §5
[18] = molecular target: T4, Peroxisome proliferator-activated receptor alpha (Homo sapiens) (UniProt Q07869); test: Modulation of human GAL4-fused PPARalpha LBD expressed in COS7 cells co-expressing pG5luc at 10 uM by luciferase reporter gene based transactivation assay; type: cell-based; details: COS-7; method in brief: as §2
T4 sequence (whole entry): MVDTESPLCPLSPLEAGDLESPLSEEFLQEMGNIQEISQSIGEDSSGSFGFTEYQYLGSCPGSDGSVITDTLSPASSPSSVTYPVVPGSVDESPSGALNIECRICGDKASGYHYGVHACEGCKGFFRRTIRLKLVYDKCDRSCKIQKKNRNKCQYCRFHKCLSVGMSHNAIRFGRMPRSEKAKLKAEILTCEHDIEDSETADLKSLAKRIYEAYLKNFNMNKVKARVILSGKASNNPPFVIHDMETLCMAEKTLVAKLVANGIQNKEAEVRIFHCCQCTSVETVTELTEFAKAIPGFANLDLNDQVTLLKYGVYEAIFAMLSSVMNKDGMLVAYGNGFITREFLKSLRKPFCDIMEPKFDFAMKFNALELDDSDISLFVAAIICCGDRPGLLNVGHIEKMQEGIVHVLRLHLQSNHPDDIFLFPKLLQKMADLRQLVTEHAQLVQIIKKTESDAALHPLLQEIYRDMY

What does the source list for `COc1cc(O)c2c(c1C(=O)NCc1cccc3ccccc13)OC1=CC(O)=C(C(C)=O)C(=O)[C@]12C`?
EC50 [1]: 180 nM; Emax [2]: 47%

With `COc1cc(O)c2c(c1C(=O)NCc1c(C)ccc3ccc(F)cc13)OC1=CC(O)=C(C(C)=O)C(=O)[C@]12C` as the molecule, how does the EC50 [1] read?
The EC50 was 65 nM.

What about the Emax [2] of the same molecule?
The Emax was 40%.

With `CCc1cc(F)c2ccccc2c1CNC(=O)c1c(OC)cc(O)c2c1OC1=CC(O)=C(C(C)=O)C(=O)[C@]12C` [listing 1 of 2 here] as the molecule, how does the EC50 [1] read?
Its EC50 is 0.94 nM.

What about the EC50 [3] of the same molecule?
The EC50 was 12 nM.

And the solubility [4]?
Its solubility is 23 µg/mL (≈ 43.3 µM).

Which EC50 [1] does the source give for `CCCCc1ccc2ccccc2c1CNC(=O)c1c(OC)cc(O)c2c1OC1=CC(O)=C(C(C)=O)C(=O)[C@]12C` here?
Its EC50 is 59 nM.

And the Emax [2]?
Its Emax is 22%.

With `CCc1cc(F)c2ccccc2c1CNC(=O)c1c(OC)cc(O)c2c1OC1=CC([O-])=C(C(C)=O)C(=O)[C@]12C.[K+]` as the molecule, how does the bioavailability [5] read?
Its bioavailability is 58%.

What about the Activity [6] of the same molecule?
Its Activity is “Non-toxic”.

And the Activity [7]?
Its Activity is “Toxic”.

And the clearance [8]?
Its clearance is 6.98 mL/min/kg.

What about the Activity [9] of the same molecule?
Its Activity is under 200 mg/dL.

What about the solubility [4] of the same molecule?
The solubility was 910 µg/mL.

What about the half-life [10] of the same molecule?
Its half-life is 4 h.

What about the Activity [11] of the same molecule?
Its Activity is “Non-toxic”.

What about the Activity [12] of the same molecule?
Its Activity is “Toxic”.

Which EC50 [1] does the source give for `COc1cc(O)c2c(c1C(=O)NCc1c(C)cc(Cl)c3ccccc13)OC1=CC(O)=C(C(C)=O)C(=O)[C@]12C` here?
The EC50 was 22 nM.

What about the Emax [2] of the same molecule?
Its Emax is 57%.

With `CCCc1ccc2ccccc2c1CNC(=O)c1c(OC)cc(O)c2c1OC1=CC(O)=C(C(C)=O)C(=O)[C@]12C` as the molecule, how does the EC50 [1] read?
Its EC50 is 43 nM.

What about the Emax [2] of the same molecule?
The Emax was 37%.

Which Activity [13] does the source give for `CCc1cc(F)c2ccccc2c1CNC(=O)c1c(OC)cc(O)c2c1OC1=CC(O)=C(C(C)=O)C(=O)[C@]12C` [listing 2 of 2 here] here?
Its Activity is “Dose-dependent effect”.

And the Activity [14]?
The Activity was “inactive”.

And the Activity [15]?
The Activity was “Active”.

What about the Emax [16] of the same molecule?
The Emax was 64%.

And the Emax [2]?
The Emax was 38%.

And the Activity [17]?
Its Activity is “Active”.

What about the Activity [18] of the same molecule?
The Activity was “inactive”.
